Results from article PMC3423201 (Molecular cancer therapeutics, 2011).
Where two headings read alike, the source gives them in different places.

Columns and labels:
AMACR-MBP [1] = target: T1, AMACR-MBP (Homo sapiens, UniProt Q9UHK6); experiment: High-throughput screen for AMACR inhibitors; type: biochemical; settings: for inhibition at 100 µM: read-out: inhibition (decrease of fractional activity) in HTS
T1 sequence (Q9UHK6 1-382): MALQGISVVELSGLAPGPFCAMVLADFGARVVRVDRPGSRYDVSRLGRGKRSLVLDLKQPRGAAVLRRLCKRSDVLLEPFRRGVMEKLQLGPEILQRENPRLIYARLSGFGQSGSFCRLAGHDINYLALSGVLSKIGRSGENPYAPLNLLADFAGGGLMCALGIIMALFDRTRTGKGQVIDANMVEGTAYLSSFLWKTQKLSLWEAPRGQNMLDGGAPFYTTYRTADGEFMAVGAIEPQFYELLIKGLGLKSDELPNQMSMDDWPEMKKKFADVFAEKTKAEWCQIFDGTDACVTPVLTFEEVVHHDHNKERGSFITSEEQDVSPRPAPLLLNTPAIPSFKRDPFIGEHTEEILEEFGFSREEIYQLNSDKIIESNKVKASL
How it was run: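 Recombinant AMACR-MBP was expressed in E. coli TB1, purified on a maltose column and dialysed into 100 mM Na/K/Pi pH 7.25. Enzyme (0.3 μM) was incubated with 100 μM test compound (1% DMSO) and 150 μM [2,3-3H]Pri-CoA (60 Ci/mol) in buffer with 0.125 mg/mL BSA for 30 min at 37°C. Reactions were acid-quenched, neutralised and passed through C18 SPE, and released 3H2O was scintillation-counted. Fractional activity was calculated against each row's no-inhibitor control after no-enzyme background subtraction; <0.8 was flagged as a hit.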

AMACR-MBP [2] = target: T1, AMACR-MBP; experiment: AMACR inhibitor IC50 determination; type: biochemical
How it was run: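 Run as the plate screen (0.3 μM AMACR-MBP, 100 μM [2,3-3H]Pri-CoA, SPE and scintillation read-out), adding enzyme last. Test compound was dosed at 1–1000 μM, extended to 1–750 nM for selected compounds, from 100% DMSO stocks, giving 2–6% DMSO, in triplicate. Fractional activity was fitted by 3-parameter log(inhibitor)-response regression.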

AMACR-MBP [3] = target: T1, AMACR-MBP; experiment: Kitz-Wilson analysis of time-dependent inactivation; type: biochemical; settings: for KI (inactivation): 37°C, Kitz-Wilson transformation
How it was run: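 Inactivation mixtures at 37°C contained test compound at a series of concentrations and 5 μM AMACR-MBP, started with enzyme. At timed points from zero, 2 μL was diluted 50-fold into buffer with 150 μM [2,3-3H]Pri-CoA (100 nM final enzyme) and reacted for 30 min, then SPE/scintillation. Activity remaining was expressed versus time-matched no-inhibitor controls. T1/2 was regressed against 1/[I], giving kinact = ln2/y-intercept and KI(inact) = −1/x-intercept.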

WPMY1 = experiment: In-vitro LD50, alamarBlue viability, WPMY1; type: cell-based, human; settings: WPMY1, 48 hours
How it was run: (§1)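 Cells were plated at 10,000 per well in triplicate and allowed to attach overnight. Medium was replaced with test compound (0–500 μM or 0–400 μM depending on compound) for 48 h. Cells were then incubated with alamarBlue for 4 h and fluorescence read at 544 ex/590 em. After media-only background subtraction, viability was expressed as a percent of the vehicle control. LD50 came from a 4-parameter variable-slope fit with the bottom constrained to zero.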

PC3 = experiment: In-vitro LD50, alamarBlue viability, PC3; type: cell-based, human; settings: PC3, 48 hours
How it was run: as §1

LAPC4 = experiment: In-vitro LD50, alamarBlue viability, LAPC4; type: cell-based, human; settings: LAPC4, 48 hours
How it was run: as §1

LNCaP = experiment: In-vitro LD50, alamarBlue viability, LNCaP; type: cell-based, human; settings: 48 hours
How it was run: as §1

[4] = system: prostate cancer cell lines (LAPC4/LNCaP/PC3) compared to WPMY1; type: cell-based, human; settings: highest vs lowest AMACR expressor
How it was run: as §1

Mode of cell death = type: cell-based; settings: Supplementary Figure S7
AMACR-MBP [5] = target: T1, AMACR-MBP; experiment: Effect of pre-incubation time on ebselen inhibition; type: biochemical
[6] = neuroprotective doses, 300 mg/day, oral; ref [44], [46]; cited from earlier work
AMACR = target: T2, AMACR (Homo sapiens, UniProt Q9UHK6); experiment: Pre-incubation of AMACR with cysteine specific reagents, with or without ebselen; type: biochemical; settings: 20 mM dithithreitol, 5 mM tributylphosphine, 15 mM iodoacetamide
T2 sequence (Q9UHK6 1-382): T1 sequence (Q9UHK6 1-382)

AMACR-MBP [7] = target: T1, AMACR-MBP; experiment: Kinetic parameters; type: biochemical; settings: 0.3 μM AMACR-MBP, 37°C, ± SEM
How it was run: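 Reactions of 185 μL held 0.3 μM AMACR-MBP in Na/K/Pi pH 7.25 with BSA at 37°C. [2,3-3H]Pri-CoA was used at 1–400 μM (twelve levels), all at 60 Ci/mol, and reactions were started with enzyme. Aliquots of 20 μL were taken at 0–900 s and quenched in 2 M HCl, with no-enzyme backgrounds at each time point. Aliquots were processed by SPE/scintillation, DPM were converted to rates, and rates were fitted directly to Michaelis-Menten.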

O=c1c2ccccc2[se]n1-c1ccccc1 [ebselen]
inhibition at 100 µM (AMACR-MBP [1]): ≥ 20% | IC50 (AMACR-MBP [2]): 2.79 µM | mode of inhibition (AMACR-MBP [3]): irreversible inactivators | KI (inactivation) (AMACR-MBP [3]): 24 µM | LD50 (WPMY1): 467.1 ± 1.017 µM | LD50 (PC3): 332.3 ± 1.015 µM | LD50 (LAPC4): 98.43 ± 1.038 µM | LD50 (LNCaP): 71.96 ± 1.106 µM | difference in LD50 between LNCaP and WPMY1 [4]: 5 fold | type of cell death induced (Mode of cell death): necrotic cell death | fractional activity of AMACR-MBP (AMACR-MBP [5]; no pre-incubation (enzyme initiated)): ~ 50% | fractional activity of AMACR-MBP (AMACR-MBP [5]; pre-incubation time of ≥ 5 minutes (substrate initiated)): just above background | tolerability in clinical trials [6]: well tolerated

CSc1nc(=S)c2[nH]c(=S)[nH]c2[nH]1 [MSDTP, 2-methylsulfanyl-7,9-dihydro-3H-purine-6,8-dithione]
mode of inhibition (AMACR-MBP [3]): covalent inactivators

CCCCP(CCCC)CCCC [TBP, tributylphosphine]
effect of pre-incubation with cysteine specific reagent on AMACR-MBP activity (AMACR): does not abrogate AMACR-MBP activity

[3H]C(CCC(C)CCCC(C)CCCC(C)C)C([3H])(C)C(=O)SCCNC(=O)CCNC(=O)[C@H](O)C(C)(C)COP(=O)(O)OP(=O)(O)OC[C@H]1O[C@@H](n2cnc3c(N)ncnc32)[C@H](O)[C@@H]1OP(=O)(O)O (some centres unmarked) [[2,3-^3H] Pri-CoA, [2,3-^3H] pristanoyl coenzyme A]
Vmax (AMACR-MBP [7]): 294.9 ± 21.10 pmol/min

O=C1c2ccccc2[Se](=O)N1c1ccccc1 (centres unmarked) [ebselen oxide]
IC50 (AMACR-MBP [2]; 100 μM [2,3-3H]Pri-CoA, 0.3 μM AMACR-MBP, enzyme initiated): 0.8 µM

Cc1cc(O)c(-c2cc(O)c(C)cc2O)cc1O [DMPMB, 2-(2,5-dihydroxy-4-methylphenyl)-5-methyl benzene-1,4-diol]
mode of inhibition (AMACR-MBP [3]): irreversible inactivators | KI (inactivation) (AMACR-MBP [3]): 24.3 µM | LD50 (WPMY1): 117.6 ± 1.011 µM | LD50 (PC3): 101.1 ± 1.034 µM | LD50 (LAPC4): 58.78 ± 1.058 µM | LD50 (LNCaP): 116.9 ± 1.033 µM | type of cell death induced (Mode of cell death): necrotic cell death

O[C@@H](CS)[C@@H](O)CS (racemic) [DTT, dithithreitol]
effect of pre-incubation with cysteine specific reagent on AMACR-MBP activity (AMACR): does not abrogate AMACR-MBP activity

CC(C)CCCC(C)CCCC(C)CCCC(C)C(=O)SCCNC(=O)CCNC(=O)[C@H](O)C(C)(C)COP(=O)(O)OP(=O)(O)OC[C@H]1O[C@@H](n2cnc3c(N)ncnc32)[C@H](O)[C@@H]1OP(=O)(O)O (some centres unmarked) [[2,3-^3H] Pri-CoA, [2,3-^3H] pristanoyl coenzyme A]
Km (AMACR-MBP [7]): 85.6 ± 17.1 µM

Nc1c(/N=N/c2ccc(-c3ccc(/N=N/c4cc(S(=O)(=O)O)c5ccccc5c4N)cc3)cc2)cc(S(=O)(=O)O)c2ccccc12 [Congo Red, congo red]
inhibition at 100 µM (AMACR-MBP [1]): ≥ 20%

NC(=O)CI [IAA, iodoacetamide]
effect of pre-incubation with cysteine specific reagent on AMACR-MBP activity (AMACR): does not abrogate AMACR-MBP activity

O=C1c2c(O)ccc(O)c2C(=O)c2c(NCCNCCO)ccc(NCCNCCO)c21 [mitoxantrone]
inhibition of AMACR-MBP detected in library screen (AMACR-MBP [1]; 100 μM, both JHDL and NCI/DTP libraries): inhibition of AMACR-MBP
